This is an account of results in ChEMBL document CHEMBL3102798, “Stapled Vasoactive Intestinal Peptide (VIP) Derivatives Improve VPAC2 Agonism and Glucose-Dependent Insulin Secretion” (ACS Med Chem Lett, 2013).

Series [1] in a line: Stability of the compound in phosphate buffer assessed as compound remaining at pH 7.4 after 15 mins by LC-MS-MS analysis in presence of trypsin. It is filed as ADME. To be noted: phosphate buffer with trypsin, read-out: Stability.
Series [2] is described as follows: Apparent passive permeability across apical to basolateral side in human Caco2 cells at 10 uM after 30 to 60 mins by LC/MS analysis. It counts as ADME, cell-based. As to conditions: Caco-2.
The nature of series [3]: Half life in human at 3.3 pmol/kg/min, iv administered as infusion. It counts as ADME, organism-based. As to conditions: in vivo.
The target of series [4] is T1, Vasoactive intestinal polypeptide receptor 2 (Homo sapiens, UniProt P41587).
T1 sequence (P41587 whole entry): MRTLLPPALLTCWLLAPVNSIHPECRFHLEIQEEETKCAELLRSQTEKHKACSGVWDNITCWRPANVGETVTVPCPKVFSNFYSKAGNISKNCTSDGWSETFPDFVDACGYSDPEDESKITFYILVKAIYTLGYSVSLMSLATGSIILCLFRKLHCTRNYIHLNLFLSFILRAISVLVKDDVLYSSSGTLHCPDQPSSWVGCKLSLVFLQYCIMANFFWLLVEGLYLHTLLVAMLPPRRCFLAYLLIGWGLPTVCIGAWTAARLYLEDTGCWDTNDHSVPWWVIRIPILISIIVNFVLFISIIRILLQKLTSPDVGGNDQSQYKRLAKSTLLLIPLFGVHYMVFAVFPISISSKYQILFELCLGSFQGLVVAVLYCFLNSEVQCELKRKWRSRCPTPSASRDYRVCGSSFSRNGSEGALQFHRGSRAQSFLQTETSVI
Put plainly: Agonist activity at human VPAC2 expressed in CHO Flp-in cells assessed as accumulation of cAMP after 30 mins by TR-FRET assay. It counts as functional, cell-based.

Series [5] has as its system Pancreatic islet. Nature of the series: Induction of 8 mM glucose-induced insulin secretion in Han Wistar rat pancreatic islets at 10 to 100 nM after 2 hrs by HTRF assay. It counts as functional. The method, boiled down:
(§1)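 Isolated rat pancreatic islets were incubated with peptide in 8 mM glucose, and insulin secretion was measured. Data are mean ±SE (n > 3), and significance was tested against vehicle-treated samples.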
Background: TR-FRET usually uses a lanthanide donor and a delayed reading to cut background.

Series [6] has as its system Pancreatic islet. Put plainly: Induction of 8 mM glucose-induced insulin secretion in Han Wistar rat pancreatic islets at 100 nM after 2 hrs by HTRF assay. It counts as functional. The method, boiled down: as §1
Series [7] deals with Pancreatic islet. Nature of the series: Induction of 8 mM glucose-induced insulin secretion in Han Wistar rat pancreatic islets after 2 hrs by HTRF assay. It is filed as functional. An outline of the steps:
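Isolated rat pancreatic islets were incubated with 8 mM glucose plus peptide over a range of concentrations, and secreted insulin was measured. Data are mean (±SE), n > 3, and were compared with vehicle-treated samples (p < 0.05, 0.01, 0.001).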

For series [8], the system named is Pancreatic islet. Nature of the series: Induction of 8 mM glucose-induced insulin secretion in Han Wistar rat pancreatic islets at 1 to 100 nM after 2 hrs by HTRF assay. It counts as functional. The method, boiled down:
as §1

The source made the active and inactive calls. Bridge positions count the residues as written; N and C are the ends. Peptide text beside a SMILES is read from it.

One may read the Papp A→B as how fast a substance crosses the layer from the apical side. By half-life is commonly meant the time needed for the level to fall by half in the phase considered. The low end stands for rapid decline, the high end for slow decline. One may read the EC50 as the concentration that produces a half-maximal response.

As for `CC[C@H](C)[C@H](NC(=O)[C@H](CO)NC(=O)[C@H](CC(N)=O)NC(=O)[C@H](CC(C)C)NC(=O)[C@H](Cc1ccc(O)cc1)NC(=O)[C@H](CCCCN)NC(=O)[C@H](CCCCN)NC(=O)[C@@H](NC(=O)[C@H](C)NC(=O)[C@H](CCSC)NC(=O)[C@H](CCC(N)=O)NC(=O)[C@H](CCCCN)NC(=O)[C@H](CCCN=C(N)N)NC(=O)[C@H](CC(C)C)NC(=O)[C@H](CCCN=C(N)N)NC(=O)[C@@H](NC(=O)[C@H](Cc1ccc(O)cc1)NC(=O)[C@H](CC(N)=O)NC(=O)[C@H](CC(=O)O)NC(=O)[C@@H](NC(=O)[C@H](Cc1ccccc1)NC(=O)[C@@H](NC(=O)[C@H](C)NC(=O)[C@H](CC(=O)O)NC(=O)[C@H](CO)NC(=O)[C@@H](N)Cc1c[nH]cn1)C(C)C)[C@@H](C)O)[C@@H](C)O)C(C)C)C(=O)N[C@@H](CC(C)C)C(=O)N[C@@H](CC(N)=O)C(N)=O`, the remaining at 0.25 h in series [1] is 0.5%. The Papp A→B at 10 µM in series [2] is below 0.1 ×10⁻⁶ cm/s. This compound also showed a half-life in series [3] below 1 min.
Turning to `CC[C@H](C)[C@H](NC(=O)[C@H](CO)NC(=O)[C@H](CC(N)=O)NC(=O)[C@H](CC(C)C)NC(=O)[C@H](Cc1ccc(O)cc1)NC(=O)[C@H](CCCCN)NC(=O)[C@H](CCCCN)NC(=O)[C@@H](NC(=O)[C@H](C)NC(=O)[C@]1(C)CCCC/C=C\CCCC[C@](C)(NC(=O)[C@H](CCCNC(=N)N)NC(=O)[C@@H](NC(=O)[C@H](Cc2ccc(O)cc2)NC(=O)[C@H](CC(N)=O)NC(=O)[C@H](CC(=O)O)NC(=O)[C@@H](NC(=O)[C@H](Cc2ccccc2)NC(=O)[C@@H](NC(=O)[C@H](C)NC(=O)[C@H](CC(=O)O)NC(=O)[C@H](CO)NC(=O)[C@@H](N)Cc2cnc[nH]2)C(C)C)[C@@H](C)O)[C@@H](C)O)C(=O)N[C@@H](CCCNC(=N)N)C(=O)N[C@@H](CCCCN)C(=O)N[C@@H](CCC(N)=O)C(=O)N1)C(C)C)C(=O)N[C@@H](CC(C)C)C(=O)N[C@@H](CC(N)=O)C(=O)NCC(=O)N[C@@H](CCCCN)C(=O)O`, the EC50 in series [4] came to 0.049 nM. Besides, in the series on Pancreatic islet [5], the outcome was Active. Also, the remaining at 0.25 h in series [1] worked out at 1.5%. Further, the Papp A→B at 10 µM in series [2] is below 0.1 ×10⁻⁶ cm/s.
As to `C=CCCC[C@](C)(NC(=O)[C@H](CCC(N)=O)NC(=O)[C@H](CCCCN)NC(=O)[C@H](CCCNC(=N)N)NC(=O)[C@](C)(CCCC=C)NC(=O)[C@H](CCCNC(=N)N)NC(=O)[C@@H](NC(=O)[C@H](Cc1ccc(O)cc1)NC(=O)[C@H](CC(N)=O)NC(=O)[C@H](CC(=O)O)NC(=O)[C@@H](NC(=O)[C@H](Cc1ccccc1)NC(=O)[C@@H](NC(=O)[C@H](C)NC(=O)[C@H](CC(=O)O)NC(=O)[C@H](CO)NC(=O)[C@@H](N)Cc1cnc[nH]1)C(C)C)[C@@H](C)O)[C@@H](C)O)C(=O)N[C@@H](C)C(=O)N[C@H](C(=O)N[C@@H](CCCCN)C(=O)N[C@@H](CCCCN)C(=O)N[C@@H](Cc1ccc(O)cc1)C(=O)N[C@@H](CC(C)C)C(=O)N[C@@H](CC(N)=O)C(=O)N[C@@H](CO)C(=O)N[C@H](C(=O)N[C@@H](CC(C)C)C(=O)N[C@@H](CC(N)=O)C(=O)NCC(=O)N[C@@H](CCCCN)C(=O)O)[C@@H](C)CC)C(C)C`, in the series with Pancreatic islet [6], the outcome was Active.
For the compound `CC[C@H](C)[C@H](NC(=O)[C@H](CO)NC(=O)[C@H](CC(N)=O)NC(=O)[C@H](CC(C)C)NC(=O)[C@H](Cc1ccc(O)cc1)NC(=O)[C@H](CCCCN)NC(=O)[C@H](CCCCN)NC(=O)[C@@H](NC(=O)[C@H](C)NC(=O)[C@H](CCSC)NC(=O)[C@H](CCC(N)=O)NC(=O)[C@H](CCCCN)NC(=O)[C@H](CCCNC(=N)N)NC(=O)[C@H](CC(C)C)NC(=O)[C@H](CCCNC(=N)N)NC(=O)[C@@H](NC(=O)[C@H](Cc1ccc(O)cc1)NC(=O)[C@H](CC(N)=O)NC(=O)[C@H](CC(=O)O)NC(=O)[C@@H](NC(=O)[C@H](Cc1ccccc1)NC(=O)[C@@H](NC(=O)[C@H](C)NC(=O)[C@H](CC(=O)O)NC(=O)[C@H](CO)NC(=O)[C@@H](N)Cc1cnc[nH]1)C(C)C)[C@@H](C)O)[C@@H](C)O)C(C)C)C(=O)N[C@@H](CC(C)C)C(=O)N[C@@H](CC(N)=O)C(=O)O`, in the series with Pancreatic islet [7], the Activity result was “Dose-dependent effect”.
On the same count and under the same terms, for `CC[C@H](C)[C@H](NC(=O)[C@H](Cc1ccccc1)NC(=O)[C@H](CCC(=O)O)NC(=O)[C@H](CCCCN)NC(=O)[C@H](C)NC(=O)[C@H](C)NC(=O)[C@H](CCC(N)=O)NC(=O)CNC(=O)[C@H](CCC(=O)O)NC(=O)[C@H](CC(C)C)NC(=O)[C@H](Cc1ccc(O)cc1)NC(=O)[C@H](CO)NC(=O)[C@H](CO)NC(=O)[C@@H](NC(=O)[C@H](CC(=O)O)NC(=O)[C@H](CO)NC(=O)[C@@H](NC(=O)[C@H](Cc1ccccc1)NC(=O)[C@@H](NC(=O)CNC(=O)[C@H](CCC(=O)O)NC(=O)[C@H](C)NC(=O)[C@@H](N)Cc1c[nH]cn1)[C@@H](C)O)[C@@H](C)O)C(C)C)C(=O)N[C@@H](C)C(=O)N[C@@H](Cc1c[nH]c2ccccc12)C(=O)N[C@@H](CC(C)C)C(=O)N[C@H](C(=O)N[C@@H](CCCCN)C(=O)NCC(=O)N[C@@H](CCCN=C(N)N)C(=O)NCC(=O)O)C(C)C` the value was “Dose-dependent effect”.
With `CC[C@H](C)[C@H](NC(=O)[C@H](CO)NC(=O)[C@H](CC(N)=O)NC(=O)[C@H](CC(C)C)NC(=O)[C@H](Cc1ccc(O)cc1)NC(=O)[C@@H]1CCCCNC(=O)CC[C@H](NC(=O)[C@H](CCC(N)=O)NC(=O)[C@H](CCCCN)NC(=O)[C@H](CCCNC(=N)N)NC(=O)[C@H](CC(C)C)NC(=O)[C@H](CCCNC(=N)N)NC(=O)[C@@H](NC(=O)[C@H](Cc2ccc(O)cc2)NC(=O)[C@H](CC(N)=O)NC(=O)[C@H](CC(=O)O)NC(=O)[C@@H](NC(=O)[C@H](Cc2ccccc2)NC(=O)[C@@H](NC(=O)[C@H](C)NC(=O)[C@H](CC(=O)O)NC(=O)[C@H](CO)NC(=O)[C@@H](N)Cc2cnc[nH]2)C(C)C)[C@@H](C)O)[C@@H](C)O)C(=O)N[C@@H](C)C(=O)N[C@@H](C(C)C)C(=O)N[C@@H](CCCCN)C(=O)N1)C(=O)N[C@@H](CC(C)C)C(=O)N[C@@H](CC(N)=O)C(=O)NCC(=O)N[C@@H](CCCCN)C(=O)O` (H-HSDAVFTDNYTRLRKQEAVKKYLNSILNGK-OH; lactam 17-21), in series [4], the EC50 is 0.1 nM. Besides, the outcome with Pancreatic islet [5] was Active. The remaining at 0.25 h in series [1] was determined as 0.4%. Also, in series [2], the Papp A→B at 10 µM is below 0.1 ×10⁻⁶ cm/s.
As to H-HSDAVFTDNYTRLRKQEAVKKYLNSILNGK-OH, the EC50 in series [4] came to 0.38 nM. Besides, the result with Pancreatic islet [6] was Active. Also, the remaining at 0.25 h in series [1] worked out at 0.9%. In addition, the Papp A→B at 10 µM in series [2] was below 0.1 ×10⁻⁶ cm/s.
For “H-HSDAVFTDNYTRLRKQIAVKKYLNSILNGK-OH [listing 1 of 2 here]”, in series [4], the EC50 was determined as 0.14 nM. Further, the remaining at 0.25 h in series [1] worked out at 0.3%. Also, the Papp A→B at 10 µM in series [2] is below 0.1 ×10⁻⁶ cm/s.
For the compound “H-HSDAVFTDNYTRLRKQIAVKKYLNSILNGK-OH [listing 2 of 2 here]”, the outcome in the series with Pancreatic islet [8] was Active.
